How the values were obtained:
[1] = In vitro inhibitory activity was determined against human whole blood; format: functional
Canis familiaris [2] = test: Change in QTc were measured at 15 and 30 min after dosing of bolus at 10 mg/kg in dogs; format: functional, Canis lupus familiaris
Method in brief: (§1)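 Chloralose-anesthetized mongrel dogs (n = 2 or 3) given iv bolus over 2–5 min as solution in 60–80% PEG-200. QTc recorded at 15 and 30 min postdose as percent change from baseline per dog; values averaged, ΔQTc taken as maximal mean percent change (range given).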

[3] = In vitro inhibition of […] induced TNF-alpha production in human whole blood (HWB); format: functional, tissue-based
[4] = target: Voltage-gated inwardly rectifying potassium channel KCNH2 (Homo sapiens, UniProt Q12809)
Chain of Voltage-gated inwardly rectifying potassium channel KCNH2 (Q12809 whole entry): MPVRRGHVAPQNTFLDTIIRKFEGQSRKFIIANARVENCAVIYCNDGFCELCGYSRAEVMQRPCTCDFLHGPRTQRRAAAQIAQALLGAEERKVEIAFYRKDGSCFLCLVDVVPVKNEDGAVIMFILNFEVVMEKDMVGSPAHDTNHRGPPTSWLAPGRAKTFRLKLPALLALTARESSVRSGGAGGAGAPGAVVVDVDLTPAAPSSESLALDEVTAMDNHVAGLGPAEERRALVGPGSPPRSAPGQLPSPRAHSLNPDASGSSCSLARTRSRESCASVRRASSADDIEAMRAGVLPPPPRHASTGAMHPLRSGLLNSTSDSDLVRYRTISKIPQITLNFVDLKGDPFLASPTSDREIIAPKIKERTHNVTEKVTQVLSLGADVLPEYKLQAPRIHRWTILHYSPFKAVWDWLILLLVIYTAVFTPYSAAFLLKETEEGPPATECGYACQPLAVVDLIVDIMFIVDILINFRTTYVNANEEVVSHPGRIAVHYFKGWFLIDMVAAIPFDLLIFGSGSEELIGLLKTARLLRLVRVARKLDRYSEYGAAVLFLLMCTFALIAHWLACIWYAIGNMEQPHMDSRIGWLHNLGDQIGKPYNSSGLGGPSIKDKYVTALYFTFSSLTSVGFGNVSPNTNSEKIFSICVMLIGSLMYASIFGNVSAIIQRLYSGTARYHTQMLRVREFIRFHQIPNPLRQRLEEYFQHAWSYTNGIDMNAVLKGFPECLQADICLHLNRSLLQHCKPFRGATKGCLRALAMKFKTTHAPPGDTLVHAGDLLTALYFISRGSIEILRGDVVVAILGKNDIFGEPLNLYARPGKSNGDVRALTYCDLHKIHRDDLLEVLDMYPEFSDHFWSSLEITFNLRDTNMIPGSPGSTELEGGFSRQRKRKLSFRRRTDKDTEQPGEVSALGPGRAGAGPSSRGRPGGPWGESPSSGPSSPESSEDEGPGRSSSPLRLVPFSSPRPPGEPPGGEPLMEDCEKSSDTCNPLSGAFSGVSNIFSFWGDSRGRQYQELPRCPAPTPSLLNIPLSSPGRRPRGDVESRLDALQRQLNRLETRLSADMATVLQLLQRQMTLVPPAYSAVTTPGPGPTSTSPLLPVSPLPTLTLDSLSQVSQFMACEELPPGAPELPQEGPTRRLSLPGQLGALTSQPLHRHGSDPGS

[5] = Ratio of lowest plasma concentration to measured over 30 min interval to 50% inhibition of LPS-induced TNF alpha production in human whole blood; format: functional
[6] = target: 3',5'-cyclic-AMP phosphodiesterase 4A (Homo sapiens, UniProt P27815); test: In vitro inhibitory activity was determined against human Phosphodiesterase 4 isoform using a construct representing the common region of spliced variants expressed as a GST-fusion protein in Sf 9 cells; format: cell-based
Chain of 3',5'-cyclic-AMP phosphodiesterase 4A (P27815 whole entry, looked up, stated change not applied, the tested form may be a part, canonical isoform): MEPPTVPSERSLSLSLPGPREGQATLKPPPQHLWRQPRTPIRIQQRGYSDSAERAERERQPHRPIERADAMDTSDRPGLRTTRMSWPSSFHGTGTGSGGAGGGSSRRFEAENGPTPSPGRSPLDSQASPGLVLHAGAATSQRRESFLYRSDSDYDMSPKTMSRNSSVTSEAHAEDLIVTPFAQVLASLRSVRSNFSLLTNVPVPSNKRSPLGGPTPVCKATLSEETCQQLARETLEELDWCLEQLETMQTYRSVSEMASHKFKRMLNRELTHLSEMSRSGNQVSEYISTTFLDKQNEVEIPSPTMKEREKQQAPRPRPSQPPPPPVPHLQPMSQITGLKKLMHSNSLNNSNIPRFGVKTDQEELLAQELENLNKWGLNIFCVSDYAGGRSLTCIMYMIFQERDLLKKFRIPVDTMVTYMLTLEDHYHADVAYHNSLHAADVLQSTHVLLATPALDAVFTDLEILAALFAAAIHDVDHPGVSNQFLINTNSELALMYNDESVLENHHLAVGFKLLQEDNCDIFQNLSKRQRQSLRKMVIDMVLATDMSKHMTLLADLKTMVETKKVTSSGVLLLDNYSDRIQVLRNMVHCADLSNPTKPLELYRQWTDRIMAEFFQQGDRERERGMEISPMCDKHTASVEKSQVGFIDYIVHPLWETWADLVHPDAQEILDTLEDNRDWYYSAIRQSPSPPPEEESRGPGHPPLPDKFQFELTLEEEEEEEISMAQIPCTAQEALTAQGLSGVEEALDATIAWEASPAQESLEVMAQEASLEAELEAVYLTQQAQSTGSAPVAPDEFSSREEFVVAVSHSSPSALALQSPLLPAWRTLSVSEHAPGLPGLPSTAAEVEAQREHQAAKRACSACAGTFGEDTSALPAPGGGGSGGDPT
Method in brief: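 Human PDE4A, common-region construct of spliced variants expressed as GST-fusion in Sf9 cells; values mean ± SEM with n reported.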

Canis familiaris [7] = test: Range of plasma concentration measured between 2 and 30 min in dogs after intravenous bolus dosing at 10 mg/kg; format: functional, organism-based; design: dose 10 mg/kg; conditions: Canis lupus familiaris
Method in brief: (§2)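 Anesthetized mongrel dogs, iv bolus (2–5 min) in 60–80% PEG-200; plasma drug levels measured by HPLC between 2 and 30 min after dosing, reported as range (±0.2 µM); data from n ≥ 2 dogs.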

Canis familiaris [8] = test: Change in QTc were measured at 15 and 30 min after dosing of bolus at 3 mg/kg in dogs; format: functional, Canis lupus familiaris; method in brief: as §1
Canis familiaris [9] = test: Range of plasma concentration measured between 2 and 30 min in dogs after intravenous bolus dosing at 3 mg/kg; format: functional, organism-based; design: dose 3 mg/kg; conditions: Canis lupus familiaris; method in brief: as §2

Compound | IC50 ([3]; Homo sapiens, Blood) | Ki [4] | IC50 [6] | IC50 [3] | further results
[O-][n+]1cccc(C[C@@H](c2ccc(OC(F)F)c(OC3CC3)c2)c2cnc(C(O)(C(F)(F)F)C(F)(F)F)s2)c1 | 90 nM | 61400 nM | 0.5 nM |  | IC50 [1]: 90 nM; Change (Canis familiaris [2]): 3%; Ratio plasma concentration/IC50 [5]: 211; Plasma concentration (Canis familiaris [7]): 25 µM
CC(C)(O)c1ncc(C(Cc2cc[n+]([O-])cc2)c2ccc(OC(F)F)c(OC3CCC3)c2)s1 (stereo unspecified) | 90 nM | 58400 nM | 0.5 nM |  | IC50 [1]: 100 nM; Change (Canis familiaris [2]): 2.9%; Ratio plasma concentration/IC50 [5]: 40; Plasma concentration (Canis familiaris [7]): 10 µM
[O-][n+]1cccc(C[C@H](c2ccc(OC(F)F)c(OC3CC3)c2)c2cnc(C(O)(C(F)(F)F)C(F)(F)F)s2)c1 | 2640 nM | 39000 nM | 48 nM |  | 
CC(O)(c1ccccc1)c1ccc(C(Cc2cc[n+]([O-])cc2)c2ccc(OC(F)F)c(OC(F)F)c2)cn1 (stereo unspecified) | 160 nM | 1180 nM | 2.1 nM |  | IC50 [1]: 160 nM; Change (Canis familiaris [8]): 8.9%; Ratio plasma concentration/IC50 [5]: 12.5; Plasma concentration (Canis familiaris [9]): 5 µM
CC(C)(O)c1ccc(C(Cc2cc[n+]([O-])cc2)c2ccc(OC(F)F)c(OC3CCC3)c2)cn1 (stereo unspecified) | 120 nM | 25000 nM | 1 nM |  | 
CC(C)(O)c1ccc(C(Cc2cc[n+]([O-])cc2)c2ccc(OC(F)F)c(OC3CCC3)c2)cc1 (racemic) | 260 nM | 22400 nM | 1.6 nM |  | 
[O-][n+]1ccc(CC(c2ccc(OC(F)F)c(OC3CCC3)c2)c2cnc(C(O)(C(F)(F)F)C(F)(F)F)s2)cc1 (racemic) | 20 nM | 38100 nM | 0.8 nM |  | 
[O-][n+]1ccc(CC(c2ccc(OC(F)F)c(OC3CC3)c2)c2cnc(C(O)(C(F)(F)F)C(F)(F)F)s2)cc1 (racemic) | 20 nM |  | 0.4 nM |  | 
CC(C)(O)c1ccc(C(Cc2ccc[n+]([O-])c2)c2ccc(OC(F)F)c(OC3CC3)c2)cn1 (single isomer, unassigned; (+)2d) |  | 42200 nM | 2.1 nM | 200 nM | 
CC(C)(O)c1ccc(C(Cc2cc[n+]([O-])cc2)c2ccc(OC(F)F)c(OC3CC3)c2)cn1 (single isomer, unassigned; (+)) |  |  | 1.2 nM | 60 nM | 
CC(C)(O)c1ccc(C(CC2=CCC(=O)N=C2)c2ccc(OC(F)F)c(OC3CC3)c2)cn1 (single isomer, unassigned; (+)) | 60 nM |  |  |  | 
CC(C)(O)c1ccc(C(Cc2ccc[n+]([O-])c2)c2ccc(OC(F)F)c(OC3CC3)c2)cn1 (single isomer, unassigned; (-)2d) |  | 44700 nM | 334 nM | 17900 nM | 
CC(C)(O)c1ccc(C(Cc2cc[n+]([O-])cc2)c2ccc(OC(F)F)c(OC3CC3)c2)cn1 (single isomer, unassigned; (-)) |  |  | 55 nM | 3520 nM | 
CC(C)(O)c1ccc(C(Cc2cc[n+]([O-])cc2)c2ccc(OC(F)F)c(OC(F)F)c2)cn1 (single isomer, unassigned; (-)) |  | 22700 nM | 35 nM | 640 nM | 
CC(C)(O)c1ccc(C(Cc2cc[n+]([O-])cc2)c2ccc(OC(F)F)c(OC(F)F)c2)cn1 (stereo in doubt; 2a(+)) |  | 25400 nM | 520 nM | 9010 nM | 
COc1ccc([C@H](Cc2ccncc2)c2ccccc2)cc1OC1CCCC1 [CDP840] | 16200 nM |  | 4.3 nM |  | 
O=c1[nH]c2c(O)ccc(CCNCCS(=O)(=O)CCCOCCc3ccccc3)c2s1 [SIBENADET] | 18000 nM |  | 38 nM |  | 

— ChEMBL document CHEMBL1145790, “Optimization of a tertiary alcohol series of phosphodiesterase-4 (PDE4) inhibitors: structure-activity relationship related to PDE4 inhibition and human ether-a-go-go related gene potassium channel binding affinity” (J Med Chem, 2003)
